Experimental data from ChEMBL document CHEMBL1124866, “Synthesis and activity of NAcSerAspLysPro analogues on cellular interactions between T-cell and erythrocytes in rosette formation” (1990).
Activity calls are given as the source filed them. The calls are words filed in the database; no cut-off is given here. Peptide text beside a SMILES is read from it.

What was measured:
Jurkat [1] = experiment: Activity on rosetting of jurkat T-cells with SRBC at the concentration of 10e-7 M; Not significant; type: functional, cell-based; details: Homo sapiens, at 0.1 µM
In short: (§1)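 Jurkat T lymphoma cells kept in RPMI 1640 with 10% heat-inactivated FCS, washed three times before use; SRBC washed three times. Jurkat cells (2 × 10^6 cells/mL, 2.10⁵ cells) preincubated with peptide in RPMI for 10 min at 4 °C. SRBC (2 × 10^8 cells/mL) added, centrifuged 5 min at 200g, held overnight at 4 °C. Rosettes (three erythrocytes per lymphocyte) counted blind by hemocytometer; three experiments in quadruplicate; % inhibition.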

Jurkat [2] = experiment: (§2) Activity on rosetting of jurkat T-cells with SRBC at the concentration of 10e-8 M; type: functional, Homo sapiens
Jurkat [3] = experiment: Activity on rosetting of jurkat T-cells with SRBC at the concentration of 0 M; type: functional, Homo sapiens
Jurkat [4] = experiment: (§3) Activity on rosetting of jurkat T-cells with SRBC at the concentration of 10e-6 M; type: functional, Homo sapiens
Jurkat [5] = experiment: (§4) Activity on rosetting of jurkat T-cells with SRBC at the concentration of 10e-9 M; type: functional, Homo sapiens
Jurkat [6] = experiment: (§5) Activity on rosetting of jurkat T-cells with SRBC at the concentration of 10e-10 M; type: functional, Homo sapiens
Jurkat [7] = experiment: Activity on rosetting of jurkat T-cells with SRBC at the concentration of 10e-6 M; Not significant; type: functional, cell-based; details: Homo sapiens
Jurkat [8] = experiment: Activity on rosetting of jurkat T-cells with SRBC at the concentration of 10e-4 M; Not significant; type: functional, cell-based; details: Homo sapiens
Jurkat [9] = experiment: (§6) Activity on rosetting of jurkat T-cells with SRBC at the concentration of 10e-4 M; type: functional, Homo sapiens
Jurkat [10] = experiment: (§7) Activity on rosetting of jurkat T-cells with SRBC at the concentration of 10e-11 M; type: functional, Homo sapiens
Jurkat [11] = experiment: Activity on rosetting of jurkat T-cells with SRBC at the concentration of 10e-5 M; Not significant; type: functional, cell-based; details: Homo sapiens
Jurkat [12] = experiment: (§8) Activity on rosetting of jurkat T-cells with SRBC at the concentration of 10e-3 M; type: functional, Homo sapiens
Jurkat [13] = experiment: (§9) Activity on rosetting of jurkat T-cells with SRBC at the concentration of 10e-5 M; type: functional, Homo sapiens
Jurkat [14] = experiment: Activity on rosetting of jurkat T-cells with SRBC at the concentration of 10e-11 M; Not significant; type: functional, cell-based; details: Homo sapiens, at 10 pM; in short: as §1
Jurkat [15] = experiment: Activity on rosetting of jurkat T-cells with SRBC at the concentration of 10e-9 M; Not significant; type: functional, cell-based; details: Homo sapiens, at 0.001 µM; in short: as §1
Jurkat [16] = experiment: (§10) Activity on rosetting of jurkat T-cells with SRBC at the concentration of 10e-7 M; type: functional, Homo sapiens
Jurkat [17] = experiment: Activity on rosetting of jurkat T-cells with SRBC at the concentration of 10e-8 M; Not significant; type: functional, cell-based; details: Homo sapiens, at 0.01 µM; in short: as §1
Jurkat [18] = experiment: Activity on rosetting of jurkat T-cells with SRBC at the concentration of 10e-10 M; Not significant; type: functional, cell-based; details: Homo sapiens, at 0.0001 µM; in short: as §1
Jurkat [19] = experiment: Activity on rosetting of jurkat T-cells with SRBC at the concentration of 10e-3 M; Not significant; type: functional, cell-based; details: Homo sapiens
Jurkat [20] = experiment: as §5; type: functional; details: Homo sapiens
Jurkat [21] = experiment: as §4; type: functional; details: Homo sapiens
Jurkat [22] = experiment: as §9; type: functional; details: Homo sapiens
Jurkat [23] = experiment: Activity on rosetting of jurkat T-cells with SRBC at the concentration of 10e-12 M; Not Significant; type: functional, cell-based; details: Homo sapiens
Jurkat [24] = experiment: Activity on rosetting of jurkat T-cells with SRBC at the concentration of 10e-11 M; Not Significant; type: functional, cell-based; details: Homo sapiens
Jurkat [25] = experiment: as §2; type: functional; details: Homo sapiens
Jurkat [26] = experiment: as §6; type: functional; details: Homo sapiens
Jurkat [27] = experiment: as §10; type: functional; details: Homo sapiens
Jurkat [28] = experiment: (§11) Activity on rosetting of jurkat T-cells with SRBC at the concentration of 10e-12 M; type: functional, Homo sapiens
Jurkat [29] = experiment: as §3; type: functional; details: Homo sapiens
Jurkat [30] = experiment: Activity on rosetting of jurkat T-cells with SRBC at the concentration of 10e-10 M; Not Determined; type: functional, Homo sapiens
Jurkat [31] = experiment: as §7; type: functional; details: Homo sapiens
Jurkat [32] = experiment: (§12) Activity on rosetting of jurkat T-cells with SRBC at the concentration of 10e-13 M; type: functional, Homo sapiens
Jurkat [33] = experiment: (§13) Activity on rosetting of jurkat T-cells with SRBC at the concentration of 10e-14 M; type: functional, Homo sapiens
Jurkat [34] = experiment: Activity on rosetting of jurkat T-cells with SRBC at the concentration of 10e-15 M; type: functional, Homo sapiens
Jurkat [35] = experiment: as §11; type: functional; details: Homo sapiens
Jurkat [36] = experiment: as §12; type: functional; details: Homo sapiens
Jurkat [37] = experiment: as §13; type: functional; details: Homo sapiens
Jurkat [38] = experiment: Activity on rosetting of jurkat T-cells with SRBC at the concentration of 10e-15 M; Not significant; type: functional, cell-based; details: Homo sapiens
Jurkat [39] = experiment: as §8; type: functional; details: Homo sapiens

Question: How did the inhibition (Jurkat [1]) turn out when `CC(=O)N[C@@H](CO)C(=O)N[C@H](CC(=O)O)C(=O)N[C@@H](CCCCN)C(=O)N1CCC[C@H]1C(=O)O` was run?
Answer: inactive

Question: What about the “No. of rosettes/100 Jurkat T cells” value (Jurkat [2]) of the same compound?
Answer: 47

Question: And the “No. of rosettes/100 Jurkat T cells” value (Jurkat [3])?
Answer: 51

Question: And the “No. of rosettes/100 Jurkat T cells” value (Jurkat [4])?
Answer: 42

Question: And the “No. of rosettes/100 Jurkat T cells” value (Jurkat [5])?
Answer: 51

Question: What about the “No. of rosettes/100 Jurkat T cells” value (Jurkat [6]) of the same compound?
Answer: 43

Question: What about the inhibition (Jurkat [7]) of the same compound?
Answer: inactive

Question: And the inhibition (Jurkat [8])?
Answer: inactive

Question: And the “No. of rosettes/100 Jurkat T cells” value (Jurkat [9])?
Answer: 48

Question: And the “No. of rosettes/100 Jurkat T cells” value (Jurkat [10])?
Answer: 57

Question: What about the inhibition (Jurkat [11]) of the same compound?
Answer: inactive

Question: What about the “No. of rosettes/100 Jurkat T cells” value (Jurkat [12]) of the same compound?
Answer: 48

Question: What about the “No. of rosettes/100 Jurkat T cells” value (Jurkat [13]) of the same compound?
Answer: 49

Question: And the inhibition (Jurkat [14])?
Answer: inactive

Question: And the inhibition (Jurkat [15])?
Answer: inactive

Question: And the “No. of rosettes/100 Jurkat T cells” value (Jurkat [16])?
Answer: 47

Question: What about the inhibition (Jurkat [17]) of the same compound?
Answer: inactive

Question: And the inhibition (Jurkat [18])?
Answer: inactive

Question: And the inhibition (Jurkat [19])?
Answer: inactive

Question: For `CC(=O)N[C@@H](CO)C(=O)N[C@@H](CC(=O)O)C(=O)N[C@@H](CCCCN)C(=O)O` (Ac-Ser-Asp-Lys-OH), which inhibition at 0.0001 µM (Jurkat [20]) is on record?
Answer: 10%

Question: And the inhibition at 0.001 µM (Jurkat [21])?
Answer: 18%

Question: And the “No. of rosettes/100 Jurkat T cells” value (Jurkat [2])?
Answer: 48

Question: And the inhibition at 10 µM (Jurkat [22])?
Answer: 40%

Question: And the inhibition (Jurkat [23])?
Answer: inactive

Question: What about the inhibition (Jurkat [24]) of the same compound?
Answer: inactive

Question: And the “No. of rosettes/100 Jurkat T cells” value (Jurkat [3])?
Answer: 63

Question: And the inhibition at 0.01 µM (Jurkat [25])?
Answer: 23%

Question: What about the “No. of rosettes/100 Jurkat T cells” value (Jurkat [4]) of the same compound?
Answer: 38

Question: And the “No. of rosettes/100 Jurkat T cells” value (Jurkat [5])?
Answer: 51

Question: And the inhibition at 100 µM (Jurkat [26])?
Answer: 44%

Question: And the “No. of rosettes/100 Jurkat T cells” value (Jurkat [9])?
Answer: 35

Question: What about the “No. of rosettes/100 Jurkat T cells” value (Jurkat [10]) of the same compound?
Answer: 62

Question: And the inhibition at 0.1 µM (Jurkat [27])?
Answer: 27%

Question: What about the “No. of rosettes/100 Jurkat T cells” value (Jurkat [28]) of the same compound?
Answer: 59

Question: What about the “No. of rosettes/100 Jurkat T cells” value (Jurkat [13]) of the same compound?
Answer: 37

Question: What about the inhibition at 1 µM (Jurkat [29]) of the same compound?
Answer: 39%

Question: And the “No. of rosettes/100 Jurkat T cells” value (Jurkat [30])?
Answer: 56

Question: What about the “No. of rosettes/100 Jurkat T cells” value (Jurkat [16]) of the same compound?
Answer: 45

Question: Which inhibition at 0.0001 µM (Jurkat [20]) does the source give for `NCCCC[C@H](NC(=O)[C@H](CC(=O)O)NC(=O)[C@@H](N)CO)C(=O)O` (H-Ser-Asp-Lys-OH) here?
Answer: 32%

Question: And the inhibition at 0.001 µM (Jurkat [21])?
Answer: 32%

Question: What about the “No. of rosettes/100 Jurkat T cells” value (Jurkat [2]) of the same compound?
Answer: 40

Question: And the inhibition at 10 pM (Jurkat [31])?
Answer: 36%

Question: What about the inhibition at 10 µM (Jurkat [22]) of the same compound?
Answer: 28%

Question: And the “No. of rosettes/100 Jurkat T cells” value (Jurkat [32])?
Answer: 51

Question: What about the “No. of rosettes/100 Jurkat T cells” value (Jurkat [3]) of the same compound?
Answer: 63

Question: What about the inhibition at 0.01 µM (Jurkat [25]) of the same compound?
Answer: 36%

Question: What about the “No. of rosettes/100 Jurkat T cells” value (Jurkat [33]) of the same compound?
Answer: 55

Question: And the “No. of rosettes/100 Jurkat T cells” value (Jurkat [4])?
Answer: 50

Question: What about the “No. of rosettes/100 Jurkat T cells” value (Jurkat [5]) of the same compound?
Answer: 43

Question: And the inhibition at 100 µM (Jurkat [26])?
Answer: 40%

Question: What about the “No. of rosettes/100 Jurkat T cells” value (Jurkat [6]) of the same compound?
Answer: 43

Question: What about the “No. of rosettes/100 Jurkat T cells” value (Jurkat [9]) of the same compound?
Answer: 38

Question: What about the “No. of rosettes/100 Jurkat T cells” value (Jurkat [34]) of the same compound?
Answer: 63

Question: And the inhibition at 1 pM (Jurkat [35])?
Answer: 30%

Question: What about the “No. of rosettes/100 Jurkat T cells” value (Jurkat [10]) of the same compound?
Answer: 40

Question: And the inhibition at 0.1 µM (Jurkat [27])?
Answer: 22%

Question: And the “No. of rosettes/100 Jurkat T cells” value (Jurkat [28])?
Answer: 44

Question: What about the “No. of rosettes/100 Jurkat T cells” value (Jurkat [13]) of the same compound?
Answer: 45

Question: What about the inhibition at 1 µM (Jurkat [29]) of the same compound?
Answer: 22%

Question: And the inhibition at 100 fM (Jurkat [36])?
Answer: 19%

Question: And the “No. of rosettes/100 Jurkat T cells” value (Jurkat [16])?
Answer: 49

Question: And the inhibition at 10 fM (Jurkat [37])?
Answer: 14%

Question: What about the inhibition (Jurkat [38]) of the same compound?
Answer: inactive

Question: How did the inhibition at 0.001 µM (Jurkat [21]) turn out when `CC(=O)N[C@@H](CO)C(=O)N[C@@H](CC(=O)O)C(=O)N[C@@H](CCCCN)C(=O)N1CCC[C@H]1C(=O)O` (stereo in doubt; form 1) [GORALATIDE] was run?
Answer: 21%

Question: What about the “No. of rosettes/100 Jurkat T cells” value (Jurkat [2]) of the same compound?
Answer: 41

Question: What about the inhibition at 10 µM (Jurkat [22]) of the same compound?
Answer: 48%

Question: And the “No. of rosettes/100 Jurkat T cells” value (Jurkat [3])?
Answer: 62

Question: And the inhibition at 0.01 µM (Jurkat [25])?
Answer: 34%

Question: What about the “No. of rosettes/100 Jurkat T cells” value (Jurkat [4]) of the same compound?
Answer: 37

Question: What about the “No. of rosettes/100 Jurkat T cells” value (Jurkat [5]) of the same compound?
Answer: 48

Question: And the inhibition at 100 µM (Jurkat [26])?
Answer: 48%

Question: And the “No. of rosettes/100 Jurkat T cells” value (Jurkat [6])?
Answer: 63

Question: What about the “No. of rosettes/100 Jurkat T cells” value (Jurkat [9]) of the same compound?
Answer: 33

Question: And the “No. of rosettes/100 Jurkat T cells” value (Jurkat [10])?
Answer: 58

Question: What about the inhibition at 0.1 µM (Jurkat [27]) of the same compound?
Answer: 35%

Question: What about the “No. of rosettes/100 Jurkat T cells” value (Jurkat [12]) of the same compound?
Answer: 32

Question: What about the inhibition at 1000 µM (Jurkat [39]) of the same compound?
Answer: 48%

Question: What about the “No. of rosettes/100 Jurkat T cells” value (Jurkat [13]) of the same compound?
Answer: 32

Question: And the inhibition at 1 µM (Jurkat [29])?
Answer: 40%

Question: What about the “No. of rosettes/100 Jurkat T cells” value (Jurkat [16]) of the same compound?
Answer: 40
